Assay results published in ChEMBL document CHEMBL1153836, “Effects of human immunodeficiency virus protease inhibitors on the intestinal absorption of tenofovir disoproxil fumarate in vitro” (Antimicrob Agents Chemother, 2007).
Blank lines part the entries; values can stand above or below the compound they belong to. Calls of active or inactive are those of the source. No cut-off for these calls is given here.

Experiments:
[1] = system: Homo sapiens; assay: Effect on tenofovir disoproxil fumarate metabolism in ritonavir booster drug treated healthy human assessed as change in plasma Cmin of tenofovir at 1250 mg, po, BID co-administered with 300 mg once daily dose of tenofovir disoproxil fumarate; assay type: ADME, organism-based; conditions: in vivo
[2] = molecular target: ATP-dependent translocase ABCB1 (Homo sapiens, UniProt P08183); assay: Inhibition of human MDR1-dependent accumulation of calcein-AM expressed in MDCK2 cells; assay type: cell-based, MDCK-II; conditions: for Activity: human, mdck-ii
ATP-dependent translocase ABCB1, sequence (P08183 whole entry): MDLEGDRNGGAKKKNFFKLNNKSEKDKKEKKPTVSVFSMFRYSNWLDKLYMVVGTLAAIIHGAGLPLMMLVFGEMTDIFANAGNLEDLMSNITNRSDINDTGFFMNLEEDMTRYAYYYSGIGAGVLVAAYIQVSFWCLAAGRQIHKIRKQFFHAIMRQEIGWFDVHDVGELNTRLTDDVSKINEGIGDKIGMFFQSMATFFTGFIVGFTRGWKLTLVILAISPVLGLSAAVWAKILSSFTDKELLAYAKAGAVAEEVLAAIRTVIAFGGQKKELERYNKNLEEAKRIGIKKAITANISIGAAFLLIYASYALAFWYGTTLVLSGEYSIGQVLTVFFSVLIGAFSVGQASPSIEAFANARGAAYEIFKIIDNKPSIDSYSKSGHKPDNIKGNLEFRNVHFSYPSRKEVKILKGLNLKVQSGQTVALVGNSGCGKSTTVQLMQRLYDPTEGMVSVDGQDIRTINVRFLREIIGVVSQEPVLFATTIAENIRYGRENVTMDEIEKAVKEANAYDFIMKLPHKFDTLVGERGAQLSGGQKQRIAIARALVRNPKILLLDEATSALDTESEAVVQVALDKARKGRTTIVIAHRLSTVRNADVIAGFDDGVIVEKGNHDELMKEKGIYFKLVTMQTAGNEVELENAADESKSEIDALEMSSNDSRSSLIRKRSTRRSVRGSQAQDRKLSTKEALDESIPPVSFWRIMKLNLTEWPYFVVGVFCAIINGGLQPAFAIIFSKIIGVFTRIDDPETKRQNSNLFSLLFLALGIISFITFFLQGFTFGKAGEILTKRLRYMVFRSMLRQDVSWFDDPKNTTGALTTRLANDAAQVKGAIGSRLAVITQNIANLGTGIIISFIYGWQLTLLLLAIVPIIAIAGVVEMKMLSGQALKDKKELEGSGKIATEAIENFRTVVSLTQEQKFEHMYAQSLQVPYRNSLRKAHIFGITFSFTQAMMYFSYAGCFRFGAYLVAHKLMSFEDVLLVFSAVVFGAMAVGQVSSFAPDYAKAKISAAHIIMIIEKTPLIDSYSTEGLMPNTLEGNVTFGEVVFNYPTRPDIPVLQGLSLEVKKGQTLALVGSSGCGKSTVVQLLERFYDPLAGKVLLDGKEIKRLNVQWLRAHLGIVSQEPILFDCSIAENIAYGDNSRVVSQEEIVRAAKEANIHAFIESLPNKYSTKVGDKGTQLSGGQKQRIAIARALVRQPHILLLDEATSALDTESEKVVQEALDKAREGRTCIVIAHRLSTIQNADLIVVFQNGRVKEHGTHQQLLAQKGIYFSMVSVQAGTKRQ
Procedure, shortened: (§1)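 Parental and MDR1-transfected MDCKII cells received calcein-AM together with PI (seven twofold dilutions from 50 µM, no serum proteins). Intracellular calcein fluorescence was read in a 96-well format. Percent increase in fluorescence was fitted to a hyperbolic curve for IC50. Duplicates; 3–10 independent assays.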

[3] = species on record: Homo sapiens; assay: Inhibition of esterase mediated-hydrolysis of tenofovir disoproxil fumarate in human intestinal sub cellular fraction S9 at 2 uM after 30 mins
Procedure, shortened: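 Reactions were stopped at 30 and 60 min with 67% acetonitrile, and TDF was measured by LC/MS/MS. Degradation rate came from a single-exponential fit, expressed as percent inhibition versus DMSO. Duplicates; three to six independent experiments.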

[4] = molecular target: T1, MDR1 (ABCB1, P-glycoprotein) (Homo sapiens, UniProt P08183); assay: Inhibition of human MDR1-dependent accumulation of calcein-AM expressed in MDCK2 cells at 20 uM; assay type: cell-based, MDCK-II; conditions: MDCK2 cells expressing human MDR1, probe calcein-AM
T1 sequence (P08183 whole entry): as above

[5] = system: Caco-2; assay: Increase in P-glycoprotein-mediated tenofovir disoproxil fumarate permeation from apical to basolateral side of human Caco-2 cells at 20 uM; assay type: cell-based
Procedure, shortened: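 Caco-2 monolayers were preincubated 30 min with 20 µM PI in transport buffer, then given fresh buffer with inhibitor plus TDF on the apical side. […] Duplicates; mean ± SD of three independent experiments.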

[6] = molecular target: T1, MDR1 (ABCB1, P-glycoprotein); assay: Inhibition of human MDR1-dependent accumulation of calcein-AM expressed in MDCK2 cells at 50 uM; assay type: cell-based, MDCK-II; parameters: activity at 50 µM: scale not given: the % may be the effect or the level left; conditions: MDCK2 cells expressing human MDR1, probe calcein-AM; procedure, shortened: as §1
[7] = system: Homo sapiens; assay: Effect on tenofovir disoproxil fumarate metabolism in ritonavir booster drug treated healthy human assessed as change in plasma Cmin of tenofovir at 300 mg, po, BID co-administered with 300 mg once daily dose of tenofovir disoproxil fumarate; assay type: ADME, organism-based; conditions: in vivo
[8] = system: Homo sapiens; assay: Effect on tenofovir disoproxil fumarate metabolism in ritonavir booster drug treated healthy human assessed as change in plasma AUC of tenofovir at 300 mg, po, BID co-administered with 300 mg once daily dose of tenofovir disoproxil fumarate; assay type: ADME, organism-based; conditions: in vivo
[9] = system: Homo sapiens; assay: Effect on tenofovir disoproxil fumarate metabolism in ritonavir booster drug treated healthy human assessed as change in plasma Cmax of tenofovir at 300 mg, po, BID co-administered with 300 mg once daily dose of tenofovir disoproxil fumarate; assay type: ADME, organism-based; conditions: in vivo
[10] = system: Caco-2; assay: Increase in P-glycoprotein-mediated forward permeation of tenofovir disoproxil fumarate in human Caco-2 cells at 2 uM; assay type: cell-based
[11] = species on record: Homo sapiens; assay: Inhibition of esterase mediated-hydrolysis of tenofovir disoproxil fumarate in human intestinal sub cellular fraction S9 assessed as rate of tenofovir disoproxil fumarate degradation at 100 uM after 30 mins
Procedure, shortened: (§2)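 Human intestinal S9 at 1 mg/ml protein; TDF 2 µM incubated with or without inhibitor (10, 50 or 100 µM) at 37°C in duplicate. Reactions were stopped at 30 and 60 min with 67% acetonitrile, protein removed by centrifugation, and TDF measured by LC/MS/MS. The degradation rate came from a single-exponential-decay fit.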

[12] = species on record: Homo sapiens; assay: Inhibition of esterase mediated-hydrolysis of tenofovir disoproxil fumarate in human intestinal sub cellular fraction S9 assessed as rate of tenofovir disoproxil fumarate degradation at 50 uM after 30 mins; procedure, shortened: as §2
[13] = species on record: Homo sapiens; assay: Inhibition of esterase mediated-hydrolysis of tenofovir disoproxil fumarate in human intestinal sub cellular fraction S9 assessed as rate of tenofovir disoproxil fumarate degradation at 10 uM after 30 mins; procedure, shortened: as §2
[14] = system: Caco-2; assay: Increase in P-glycoprotein-mediated forward permeation of tenofovir disoproxil fumarate in human Caco-2 cells at 10 uM; assay type: cell-based
[15] = system: Caco-2; assay: Ratio of permeability from basolateral to apical side over apical to basolateral side in human Caco-2 cells at 1 uM; assay type: ADME, cell-based; conditions: caco-2, 1 µM
Procedure, shortened: (§3)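 Confluent Caco-2 monolayers dosed with TDF (1–1,000 µM) on the apical or basolateral side at 37°C, 5% CO2. […] Efflux ratio = B-to-A Papp / A-to-B Papp. Two independent experiments in duplicate.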

[16] = system: Caco-2; assay: Ratio of permeability from basolateral to apical side over apical to basolateral side in human Caco-2 cells at 1000 uM; assay type: ADME, cell-based; conditions: caco-2, 1000 µM; procedure, shortened: as §3
[17] = system: Homo sapiens; assay: Effect on tenofovir disoproxil fumarate metabolism in ritonavir booster drug treated healthy human assessed as change in plasma Cmax of tenofovir at 500 mg, po, BID co-administered with 300 mg once daily dose of tenofovir disoproxil fumarate; assay type: ADME, organism-based; conditions: in vivo
[18] = system: Homo sapiens; assay: Effect on tenofovir disoproxil fumarate metabolism in ritonavir booster drug treated healthy human assessed as change in plasma Cmax of tenofovir at 750 mg, po, BID co-administered with 300 mg once daily dose of tenofovir disoproxil fumarate; assay type: ADME, organism-based; conditions: in vivo
[19] = system: Homo sapiens; assay: Effect on tenofovir disoproxil fumarate metabolism in ritonavir booster drug treated healthy human assessed as change in plasma AUC of tenofovir at 1000 mg, po, BID co-administered with 300 mg once daily dose of tenofovir disoproxil fumarate; assay type: ADME, organism-based; conditions: in vivo
[20] = system: Homo sapiens; assay: Effect on tenofovir disoproxil fumarate metabolism in ritonavir booster drug treated healthy human assessed as change in plasma Cmin of tenofovir at 1000 mg, po, BID co-administered with 300 mg once daily dose of tenofovir disoproxil fumarate; assay type: ADME, organism-based; conditions: in vivo
[21] = system: Homo sapiens; assay: Effect on tenofovir disoproxil fumarate metabolism in ritonavir booster drug treated healthy human assessed as change in plasma Cmax of tenofovir at 1000 mg, po, BID co-administered with 300 mg once daily dose of tenofovir disoproxil fumarate; assay type: ADME, organism-based; conditions: in vivo
[22] = system: Homo sapiens; assay: Effect on tenofovir disoproxil fumarate metabolism in ritonavir booster drug treated healthy human assessed as change in plasma Cmax of tenofovir at 800 mg, po, TID co-administered with 300 mg once daily dose of tenofovir disoproxil fumarate; assay type: ADME, organism-based; conditions: in vivo
[23] = system: Homo sapiens; assay: Effect on tenofovir disoproxil fumarate metabolism in ritonavir booster drug treated healthy human assessed as change in plasma Cmin of tenofovir at 300 mg, po, QD co-administered with 300 mg once daily dose of tenofovir disoproxil fumarate; assay type: ADME, organism-based; conditions: in vivo
[24] = system: Homo sapiens; assay: Effect on tenofovir disoproxil fumarate metabolism in ritonavir booster drug treated healthy human assessed as change in plasma Cmax of tenofovir at 300 mg, po, QD co-administered with 300 mg once daily dose of tenofovir disoproxil fumarate; assay type: ADME, organism-based; conditions: in vivo
[25] = system: Homo sapiens; assay: Effect on tenofovir disoproxil fumarate metabolism in ritonavir booster drug treated healthy human assessed as change in plasma AUC of tenofovir at 300 mg, po, QD co-administered with 300 mg once daily dose of tenofovir disoproxil fumarate; assay type: ADME, organism-based; conditions: in vivo
[26] = system: Homo sapiens; assay: Effect on tenofovir disoproxil fumarate metabolism in ritonavir booster drug treated healthy human assessed as change in plasma Cmin of tenofovir at 1400 mg, po, BID co-administered with 300 mg once daily dose of tenofovir disoproxil fumarate; assay type: ADME, organism-based; conditions: in vivo
[27] = system: Homo sapiens; assay: Effect on tenofovir disoproxil fumarate metabolism in ritonavir booster drug treated healthy human assessed as change in plasma AUC of tenofovir at 1400 mg, po, BID co-administered with 300 mg once daily dose of tenofovir disoproxil fumarate; assay type: ADME, organism-based; conditions: in vivo
[28] = system: Homo sapiens; assay: Effect on tenofovir disoproxil fumarate metabolism in ritonavir booster drug treated healthy human assessed as change in plasma Cmax of tenofovir at 700 mg, po, BID co-administered with 300 mg once daily dose of tenofovir disoproxil fumarate; assay type: ADME, organism-based; conditions: in vivo
[29] = system: Homo sapiens; assay: Effect on tenofovir disoproxil fumarate metabolism in ritonavir booster drug treated healthy human assessed as change in plasma Cmax of tenofovir at 1400 mg, po, BID co-administered with 300 mg once daily dose of tenofovir disoproxil fumarate; assay type: ADME, organism-based; conditions: in vivo
[30] = system: Homo sapiens; assay: Effect on tenofovir disoproxil fumarate metabolism in HIV infected patient assessed as change in plasma Cmin of tenofovir at 400 mg, po, BID co-administered with 300 mg once daily dose of tenofovir disoproxil fumarate; assay type: ADME, organism-based; conditions: in vivo
[31] = system: Homo sapiens; assay: Effect on tenofovir disoproxil fumarate metabolism in ritonavir booster drug treated HIV infected patient assessed as change in plasma AUC of tenofovir at 400 mg, po, BID co-administered with 300 mg once daily dose of tenofovir disoproxil fumarate; assay type: ADME, organism-based; conditions: in vivo
[32] = system: Homo sapiens; assay: Effect on tenofovir disoproxil fumarate metabolism in HIV infected patient assessed as change in plasma Cmax of tenofovir at 400 mg, po, BID co-administered with 300 mg once daily dose of tenofovir disoproxil fumarate; assay type: ADME, organism-based; conditions: in vivo

SMILES: CC(C)c1nc(CN(C)C(=O)N[C@H](C(=O)N[C@@H](Cc2ccccc2)C[C@H](O)[C@H](Cc2ccccc2)NC(=O)OCc2cncs2)C(C)C)cs1
Activity [5]: Active | Activity [3]: Active

SMILES: CC(C)CN(C[C@@H](O)[C@H](Cc1ccccc1)NC(=O)O[C@H]1CCOC1)S(=O)(=O)c1ccc(N)cc1
inhibition at 50 µM [6]: ≤ 25% | Activity [3]: Active

SMILES: CC(C)OC(=O)OCOP(=O)(CO[C@H](C)Cn1cnc2c(N)ncnc21)OCOC(=O)OC(C)C.O=C(O)/C=C/C(=O)O [TENOFOVIR DISOPROXIL FUMARATE]
fold change (FC) [10]: 2.5 | Activity [11]: 0.012 min⁻¹ | Activity [12]: 0.016 min⁻¹ | Activity [13]: 0.021 min⁻¹ | fold change (FC) [14]: 1.4 | Ratio [15]: 25 | Ratio [16]: 2.6

SMILES: CCC[C@@]1(CCc2ccccc2)CC(O)=C([C@H](CC)c2cccc(NS(=O)(=O)c3ccc(C(F)(F)F)cn3)c2)C(=O)O1
Activity [17]: -23% | Activity [18]: -38%

SMILES: Cc1nc(COc2ccc(C[C@H](NC(=O)O[C@H]3CO[C@H]4OCC[C@H]43)[C@H](O)CN(CC(C)C)S(=O)(=O)c3ccc4c(c3)OCO4)cc2)cs1 [BRECANAVIR]
Activity [8]: 32% | Activity [9]: 24% | IC50 [2]: 24.1 µM | Activity [2]: Dose-dependent effect | inhibition [3]: Active | inhibition at 20 µM [4]: 50%

SMILES: COC(=O)N[C@H](C(=O)N[C@@H](Cc1ccccc1)[C@@H](O)CN(Cc1ccc(-c2ccccn2)cc1)NC(=O)[C@@H](NC(=O)OC)C(C)(C)C)C(C)(C)C [ATAZANAVIR]
Activity [23]: 29% | Activity [5]: Active | Activity [24]: 34% | IC50 [2]: 67.8 µM | Activity [2]: Dose-dependent effect | Activity [3]: Active | Activity [25]: 37%

SMILES: CC(C)CN(C[C@@H](OP(=O)(O)O)[C@H](Cc1ccccc1)NC(=O)O[C@H]1CCOC1)S(=O)(=O)c1ccc(N)cc1 [FOSAMPRENAVIR]
Activity [26]: -12% | Activity [27]: -15% | Activity [28]: -18% | Activity [29]: -25%

SMILES: Cc1cccc(C)c1OCC(=O)N[C@@H](Cc1ccccc1)[C@@H](O)C[C@H](Cc1ccccc1)NC(=O)[C@H](C(C)C)N1CCCNC1=O [LOPINAVIR]
Activity [30]: 51% | Activity [10]: 100% | Activity [31]: 32% | Activity [5]: Active | Activity [32]: 15% | Activity [2]: Dose-dependent effect | Activity [3]: Active | inhibition at 20 µM [4]: 50%

Second part, led by results:

Activity [1]: 9% | Activity [2]: Dose-dependent effect | Activity [3]: Active | inhibition at 20 µM [4]: 50%
SMILES: Cc1c(O)cccc1C(=O)N[C@@H](CSc1ccccc1)[C@H](O)CN1C[C@H]2CCCC[C@H]2C[C@H]1C(=O)NC(C)(C)C

Activity [7]: 37% | activity at 50 µM ([6]; read-out: Activity): 15% | Activity [8]: 22% | Activity [9]: 24% | IC50 [2]: > 100 µM | inhibition [3]: < 40%
SMILES: CC(C)CN(C[C@@H](O)[C@H](Cc1ccccc1)NC(=O)O[C@H]1CO[C@H]2OCC[C@H]21)S(=O)(=O)c1ccc(N)cc1

Activity [19]: 14% | Activity [20]: 23% | Activity [2]: Dose-dependent effect | Activity [3]: Active | Activity [21]: 15%
SMILES: CC(C)(C)NC(=O)[C@@H]1C[C@@H]2CCCC[C@@H]2CN1C[C@@H](O)[C@H](Cc1ccccc1)NC(=O)[C@H](CC(N)=O)NC(=O)c1ccc2ccccc2n1
Activity [5]: Active

inhibition at 50 µM [6]: ≤ 25% | inhibition [3]: < 40% | Activity [22]: 14%
SMILES: CC(C)(C)NC(=O)[C@@H]1CN(Cc2cccnc2)CCN1C[C@@H](O)C[C@@H](Cc1ccccc1)C(=O)N[C@H]1c2ccccc2C[C@H]1O.O
